In ChEMBL document CHEMBL3588754, “Parallel Synthesis of Hexahydrodiimidazodiazepines Heterocyclic Peptidomimetics and Their in Vitro and in Vivo Activities at μ (MOR), δ (DOR), and κ (KOR) Opioid Receptors” (J Med Chem, 2015):
Calls of active or inactive are those of the source.

Assays:
[1] = target: Kappa-type opioid receptor (Cavia porcellus, UniProt P41144); assay: Displacement of [3H]U69593 from kappa opioid receptor in guinea pig cortices and cerebella by competition binding assay
Procedure, shortened: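 Guinea pig cortex and cerebellum membranes were prepared in 50 mM Tris pH 7.4 with 10 mM MgCl2. Assay used 2 nM [3H]U69,593, incubated 2 h at 25 °C. Unlabeled U50,488 defined nonspecific binding. Filtration was through GF/B filters, with scintillation counting. Ki is mean ± SD of two experiments, each in duplicate.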

[2] = target: Delta-type opioid receptor (Rattus norvegicus, UniProt P33533); assay: Displacement of [3H]DPDPE from delta opioid receptor in rat cortices by competition binding assay
Procedure, shortened: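 Rat cortex membranes were prepared in 50 mM Tris pH 7.4 with 10 mM MgCl2 and 200 μM PMSF. Assay used 2 nM [3H]DPDPE, incubated 2.5 h at 25 °C. Unlabeled DPDPE defined nonspecific binding. Filtration was through BSA-soaked GF/B filters, with scintillation counting. Ki is mean ± SD of two experiments, each in duplicate.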

[3] = target: Delta-type opioid receptor (Homo sapiens, UniProt P41143); assay: Agonist activity at delta opioid receptor (unknown origin) expressed in CHO-K1 cells assessed as inhibition of forskolin-induced cAMP accumulation by FRET assay; assay type: functional, cell-based
Procedure, shortened: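 CHO cells stably expressing DOR, plated at 20 000 cells/well (figure legend: 100 000). Exposed to test agent with 4 μM forskolin (legend: 1 μM) in 1× PBS with 1 mM […] for 30 min at rt. HTRF cAMP read-out with europium cryptate and d2 in lysis buffer for 1 h. EC50 ± SEM from three experiments, two replicates each.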

[4] = test system: Mus musculus; assay: Antinociceptive effect in icv dosed C57BL/6 mouse assessed as tail withdrawal latency measured up to 2 hrs by 55 degC Warm water tail withdrawal assay; assay type: functional
[5] = test system: Mus musculus; assay: Antinociceptive effect in ip dosed C57BL/6 mouse assessed as tail withdrawal latency measured up to 2 hrs by 55 degC Warm water tail withdrawal assay; assay type: functional; details: C57BL/6, Tail
[6] = test system: Mus musculus; assay: Antinociceptive effect in po dosed C57BL/6 mouse assessed as tail withdrawal latency measured up to 2 hrs by 55 degC Warm water tail withdrawal assay; assay type: functional; details: C57BL/6, Tail
[7] = test system: Mus musculus; assay: Antinociceptive effect in icv treated C57BL/6 mouse assessed as tail withdrawal latency at 30 nM, icv measured up to 2 hrs by 55 degC Warm water tail withdrawal assay; assay type: functional
[8] = test system: Mus musculus; assay: Antinociceptive effect in C57BL/6 mouse assessed as tail withdrawal latency at 10 mg/kg, ip measured up to 2 hrs by 55 degC Warm water tail withdrawal assay; assay type: functional
[9] = test system: Mus musculus; assay: Antinociceptive effect in C57BL/6 mouse assessed as tail withdrawal latency at 30 mg/kg, po measured up to 2 hrs by 55 degC Warm water tail withdrawal assay; assay type: functional
[10] = test system: Mus musculus; assay: Antinociceptive effect in icv dosed C57BL/6 mouse assessed as tail withdrawal latency measured up to 2 hrs by 55 degC Warm water tail withdrawal assay in presence of 0.5 mg/kg, sc naltrindole; assay type: functional, organism-based
[11] = test system: Mus musculus; assay: Analgesic activity in ip dosed C57BL/6 mouse assessed as inhibition of acetic acid-induced writhing response measured after 5 mins by acetic acid writhing assay; assay type: functional; details: C57BL/6, ip
Procedure, shortened: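 Adult male C57BL/6J mice, eight per dose, were given a single graded ip dose in 1:1:8 ethanol/Tween-80/saline vehicle. After 25 min they received 0.9% acetic acid ip. Writhes were counted for 15 min starting 5 min later. % antinociception was taken relative to the ip vehicle group, and ED50 with 95% CI was obtained by regression.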

[12] = test system: Mus musculus; assay: Antinociceptive effect in icv dosed MOR knock out C57BL/6 mouse assessed as tail withdrawal latency measured up to 2 hrs by 55 degC Warm water tail withdrawal assay; assay type: functional, organism-based
[13] = test system: Mus musculus; assay: Antinociceptive effect in icv dosed KOR knock out C57BL/6 mouse assessed as tail withdrawal latency measured up to 2 hrs by 55 degC Warm water tail withdrawal assay; assay type: functional, organism-based
[14] = test system: Mus musculus; assay: Antinociceptive effect in icv dosed C57BL/6 mouse assessed as tail withdrawal latency measured up to 2 hrs by 55 degC Warm water tail withdrawal assay in presence of 4 nmol, icv ICI174864; assay type: functional, organism-based
[15] = test system: Mus musculus; assay: Antinociceptive effect in C57BL/6 mouse assessed as tail withdrawal latency measured at 30 nM, icv up to 2 hrs by 55 degC Warm water tail withdrawal assay in presence of 30 nM, icv naloxone methiodide on same side of blood brain barrier impermeable opioid antagonist; assay type: functional, organism-based
Procedure, shortened: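 Adult male C57BL/6J mice, 55 °C warm-water tail withdrawal. Naloxone methiodide pretreatment (30 nmol icv or 30 mg/kg sc) 30 min before the test agent (30 nmol icv in 50% DMSO/saline, or 10 mg/kg ip in 1:1:8 ethanol/Tween-80/saline). Read 30 min after the test agent. % antinociception vs baseline latency with 15 s cutoff. n = 8, mean ± SEM, one-way ANOVA/Tukey.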

[16] = test system: Mus musculus; assay: Antinociceptive effect in C57BL/6 mouse assessed as tail withdrawal latency measured at 10 mg/kg, ip […] by 55 degC Warm water tail withdrawal assay in presence of 30 mg/kg, sc naloxone methiodide on same side of blood brain barrier impermeable opioid antagonist; assay type: functional, organism-based
[17] = test system: Mus musculus; assay: Antinociceptive effect in C57BL/6 mouse assessed as tail withdrawal latency measured at 30 nM, icv […] by 55 degC Warm water tail withdrawal assay in presence of 30 nM, icv naloxone methiodide on other side of blood brain barrier impermeable opioid antagonist; assay type: functional, organism-based
[18] = test system: Mus musculus; assay: Antinociceptive effect in C57BL/6 mouse assessed as tail withdrawal latency […] by 55 degC Warm water tail withdrawal assay in presence of 30 mg/kg, sc naloxone methiodide on other side of blood brain barrier impermeable opioid antagonist; assay type: functional, organism-based
[19] = test system: Mus musculus; assay: Antinociceptive effect in C57BL/6 mouse assessed as tail withdrawal latency measured up to 2 hrs by 55 degC Warm water tail withdrawal assay in presence of 10 mg/kg, ip morphine; assay type: functional, organism-based
Procedure, shortened: (§1)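 Test agent given to male C57BL/6J mice 2 h before agonist challenge: morphine 10 mg/kg ip, U50,488 10 mg/kg ip, or SNC-80 100 nmol icv. 55 °C warm-water tail withdrawal read 30 min after the agonist. % antinociception relative to baseline latency with 15 s cutoff.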

[20] = test system: Mus musculus; assay: Antinociceptive effect in C57BL/6 mouse assessed as tail withdrawal latency measured up to 2 hrs by 55 degC Warm water tail withdrawal assay in presence of 100 nM, icv SNC80; assay type: functional, organism-based; procedure, shortened: as §1
[21] = test system: Mus musculus; assay: Antinociceptive effect in C57BL/6 mouse assessed as tail withdrawal latency measured up to 2 hrs by 55 degC Warm water tail withdrawal assay in presence of 10 mg/kg, ip U50488; assay type: functional, organism-based; procedure, shortened: as §1
[22] = test system: Serum; assay: Drug uptake in C57BL/6 mouse serum at 30 mg/kg, po after 30 mins by LC-MS/MS analysis; assay type: ADME, organism-based; details: in vivo, 0.5 h
Procedure, shortened: (§2)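 Male C57BL/6J mice dosed orally at 30 mg/kg in 1:1:8 ethanol/Tween-80/saline, killed at 30, 60, or 90 min. Serum deproteinized with 4 volumes of cold MeCN. Perfused brains homogenized. Supernatants dried and reconstituted in 20% MeCN. C18 LC–MS/MS with summed ion-transition peak areas. Two mice per time point, mean peak area ± SEM.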

[23] = test system: Brain; assay: Drug uptake in C57BL/6 mouse brain at 30 mg/kg, po after 30 mins by LC-MS/MS analysis; assay type: ADME, organism-based; details: in vivo, 0.5 h; procedure, shortened: as §2
[24] = test system: Mus musculus; assay: Antinociceptive tolerance in C57BL/6 mouse assessed as tail withdrawal latency measured treated at 5 nmol, icv first dose second dose after 8 hrs by 55 degC Warm water tail withdrawal assay; assay type: functional
Procedure, shortened: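 Acute tolerance was tested in C57BL/6J mice, 8 per dose. The first icv dose was given at time 0: 3 nmol morphine or 5 nmol test agent. A second icv dose between 0.3 and 100 nmol followed 8 h later. Tail withdrawal at 55 °C was measured 30 min after the second injection. Tolerance was judged from the shift in ED50 between single and repeated treatment.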

[25] = test system: Mus musculus; assay: Toxicity in C57BL/6 mouse assessed as coordinated locomotor activity at 30 nM, icv up to 60 mins; assay type: organism-based; details: in vivo, icv_or_intrathecal, 1 h, 0.03 µM
Procedure, shortened: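 Rotorod test after seven habituation trials, the last used as baseline. Test agent 30 nmol icv, vehicle 50% DMSO/saline. Accelerating trials (0–20 rpm, 180 s max) from 10 min over 60 min. Latency to fall expressed as % change from baseline. n = 8–16 per group, repeated-measures/two-way ANOVA with Tukey.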

## CC(C)C[C@H]1CN2C(=CC3=NC[C@H](C(C)C)N3C[C@@H]2Cc2ccc(O)cc2)N1CCc1ccccc1
[1]
  Ki: 23 nM
[2]
  Ki: 32 nM
[3]
  EC50: 366 nM
[4]
  Activity: Dose-dependent effect
[5]
  ED50: 5.09 mg/kg
[6]
  ED50: 23.2 mg/kg
[7]
  Time: 80 min
[8]
  Time: 80 min
[9]
  Time: 110 min
[10]
  inhibition: inactive
[11]
  ED50: 0.07 mg/kg
[12]
  inhibition: inactive
[13]
  inhibition: inactive
[14]
  inhibition: inactive
[15]
  inhibition: inactive
[16]
  inhibition: inactive
[17]
  Activity: Active
[18]
  Activity: Active
[19]
  Activity: Active
[20]
  Activity: Active
[21]
  Activity: Active
[22]
  Drug uptake: Active
[23]
  Drug uptake: Not Active
[24]
  ED50: 2.32 nmol
[25]
  Activity: Non-toxic
